Measured values as given in publication PMC4876928 (Clinical cancer research : an official journal of the …, 2016).

How the values were obtained:
[1] = Plasma pharmacokinetics in patients; type: in vivo, human; conditions: for half-life: human, plasma, po
Method in brief: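 Oral test compound was given as a single dose on day 1 (7-day run-in for terminal half-life), then QD from day 8. PPI cohort: rabeprazole 20 mg days 4-7, co-dosed day 8, intensive sampling day 8. Quantified by LC-MS/MS.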

[2] = test system: phospho-AKT (pAKT) (S473) in platelet-rich plasma; assay: pAKT; type: in vivo, human
Method in brief: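 Patients took oral test compound QD on 21/28 or 28/28 schedules. Total AKT and pAKT (S473) were measured by Meso Scale Discovery immunoassay. Results are percent change in pAKT from baseline.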

[3] = molecular target: mTOR kinase; conditions: read-out: inhibition constant (Ki) mTOR kinase; cited from earlier work

For Cc1c(CN2CCN(C(=O)[C@H](C)O)CC2)sc2c(N3CCOCC3)nc(-c3cnc(N)nc3)nc12 [apitolisib], the half-life ([1]; mean terminal elimination half-life, patients) was 11.3 h, the half-life ([1]; terminal elimination half-life, range, patients) was 3.26 to 45.4 h and the “time of peak mean plasma concentration after dose” value ([1]; oral, patients) was 1 to 2 h. The “impact of PPI on apitolisib PK” value ([1]; rabeprazole 20 mg daily for 5 days, 6 patients) was “no significant impact”, the accumulation ([1]; repeated QD doses) was “less than 1.2” and the “sustained pAKT inhibition” value ([2]; 40 mg 28/28) was > 90%. For the same molecule, the “doses with target modulation” value ([2]; in vivo) was ≥ 16 mg, the “suppression of phosphorylated serine-473 AKT levels” value ([2]; platelet-rich plasma, within 4 hours, MTD 50 mg) was ≥ 90% and the Ki [3] was 17.3 nM.
